{"data": "Results pooled from the literature", "cell line": "MV4-11", "read-out": "cell growth or viability", "note": "pEC50, pIC50: −log10 of the molar value."}
{"SMILES": "CC(C)Cc1ccc([C@H](C)C(=O)O)cc1", "technique": "MTT", "time": "72 h", "measurement": "pIC50", "value": 3.56}
{"SMILES": "CN(C)CCN(C)C(=O)c1ccc(-c2nc3ccc4[nH]ncc4c3c3c2CC(C)(C)CC3)cc1", "technique": "resazurin", "time": "72 h", "measurement": "GI50", "value": "1.9 µM"}
{"SMILES": "COc1ccc(Nc2ncnc3c2ncn3Cc2ccc(C(=O)NO)cc2)cc1", "technique": "MTT", "time": "72 h", "measurement": "pIC50", "value": 6.24}
{"SMILES": "Cc1n[nH]c2ccc3nc(-c4ccc(C(=O)N(C)CCN(C)C)cc4)c4c(c3c12)CCC(C)(C)C4", "technique": "resazurin", "time": "72 h", "measurement": "GI50", "value": "0.258 µM"}
{"SMILES": "Fc1ccc(Oc2ccc(Nc3ccc4ncc(OCC5CCNCC5)nc4c3)cc2)cc1", "technique": "XTT", "time": "7 days", "measurement": "pEC50", "value": 6.02}
{"SMILES": "O=C(NCC1CC1)c1ccc(-c2nc3ccc4[nH]ncc4c3c3c2CCCC3)cc1", "technique": "resazurin", "time": "72 h", "measurement": "GI50", "value": "> 10 µM"}
{"SMILES": "COc1ccc(Nc2ncnc3c2ncn3Cc2ccc(C(=O)Nc3ccccc3N)cc2)cc1", "technique": "MTT", "time": "72 h", "measurement": "pIC50", "value": 6.14}
{"SMILES": "Cc1cc2c(C(=O)O)cccc2n1-c1nc2c(c(NCc3ccccc3)n1)CCCN2", "time": "72 h", "measurement": "pIC50", "value": 6.10}
{"SMILES": "c1cc(N2CCCCC2)ccc1Nc1cc2ncc(OCC3CCNCC3)nc2cc1-c1ccc(N2CCCCC2)cc1", "technique": "XTT", "time": "7 days", "measurement": "pEC50", "value": 5.52}
{"SMILES": "O=C(NO)c1ccc(Cn2cnc3c(Nc4ccc(Br)cc4F)ncnc32)cc1", "technique": "MTT", "time": "72 h", "measurement": "pIC50", "value": 6.11}
{"SMILES": "c1ccc(COc2ccc(Nc3ccc4ncc(OCC5CCNCC5)nc4c3)cc2)cc1", "technique": "XTT", "time": "7 days", "measurement": "pEC50", "value": 6.08}
{"SMILES": "Cc1n[nH]c2ccc3nc(-c4ccc(C(=O)NCCN(C)C)nc4)c4c(c3c12)CCCCC4", "technique": "resazurin", "time": "72 h", "measurement": "GI50", "value": "0.181 µM"}
{"SMILES": "CONC(=O)c1cccc2c1cc(C)n2-c1nc2c(c(NCc3ccccc3)n1)CCCN2", "time": "72 h", "measurement": "pIC50", "value": 6.40}
{"SMILES": "c1cc(N2CCC(N3CCOCC3)CC2)ccc1Nc1ccc2ncc(OCC3CCNCC3)nc2c1", "technique": "XTT", "time": "7 days", "measurement": "pEC50", "value": "≤ 4.55"}
{"SMILES": "Cc1n[nH]c2ccc3nc(-c4ccc(C(=O)NCCN(C)C)cn4)c4c(c3c12)CCCCC4", "technique": "resazurin", "time": "72 h", "measurement": "GI50", "value": "0.132 µM"}
{"SMILES": "O=C(NO)c1ccc(Cn2cnc3c(Nc4ccc(F)c(Cl)c4)ncnc32)cc1", "technique": "MTT", "time": "72 h", "measurement": "pIC50", "value": 5.94}
